Screening data deposited in PubChem BioAssay by several laboratories.
UPR XBP1 act: adaptive UPR (XBP1) activation. CHO-XBP1 luciferase reporter, IRE1-XBP1 UPR activation, luminescence; percent of tunicamycin response, DMSO as zero. activation, % at 20 µM. 330,000 tested, 0.33% active;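 active = versus positive control, 20 µM dose yields 30% or more activation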;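 also: 100% = tunicamycin at 10 µg/mL and 0% = DMSO only wells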
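assay system = CHO-XBP1 luciferase reporter cells | amount = 1000 cells/well | buffer or medium = F12 plus 10% FBS | compound dosing = single point, 20 µM final compound, 1% DMSO | incubation = 16-18 h cell attachment at 37 °C, then 6 h compound exposure | detection = Steady-Glo luminescence read | controls = tunicamycin 10 µg/mL and vehicle-only wells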
SKKanGAS inh: inhibitors of SKKanGAS S. pyogenes growth in kanamycin (SK-promoter or general growth effect) | 300,000 tested, 1.3% active | inhibition, % at 7.5 µM | BacTiter-Glo, 6 h;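 active = mean replicate score, as percent of positive control median, at least 50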;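 also: strain carries kanamycin resistance gene driven by streptokinase promoter and grows in 40 µg/ml kanamycin; loss of luminescence reflects streptokinase promoter inhibition or plain growth inhibition; 0% = median of DMSO wells and 100% = positive control at its reference dose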
Beta cell apopt: beta cell apoptosis inhibition. INS-1E cytokine-induced death, ATP luminescence, 48 h; percent of positive-control rescue, neutral wells zero. protection from apoptosis, % (no concentration beside the values). 300,000 tested, 0.8% active;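 active = Every replicate reaches about 75%, or at least half do and their mean reaches it too, limit read from the data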;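 also: 0% = cytokine-treated negative control wells and 100% = positive control rescue; higher means more ATP so stronger rescue from cytokine killing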
Mdm2-MdmX inh: disrupts the human Mdm2-MdmX interaction | SaOS-2 split-luciferase Mdm2/MdmX complementation, luminescence | AID 485346 | 330,000 tested, 3% active | inhibition, % at 8 µM;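 active = inhibition of at least 50% at 8 µM in the primary screen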
Target sequence (O15151 whole entry, looked up): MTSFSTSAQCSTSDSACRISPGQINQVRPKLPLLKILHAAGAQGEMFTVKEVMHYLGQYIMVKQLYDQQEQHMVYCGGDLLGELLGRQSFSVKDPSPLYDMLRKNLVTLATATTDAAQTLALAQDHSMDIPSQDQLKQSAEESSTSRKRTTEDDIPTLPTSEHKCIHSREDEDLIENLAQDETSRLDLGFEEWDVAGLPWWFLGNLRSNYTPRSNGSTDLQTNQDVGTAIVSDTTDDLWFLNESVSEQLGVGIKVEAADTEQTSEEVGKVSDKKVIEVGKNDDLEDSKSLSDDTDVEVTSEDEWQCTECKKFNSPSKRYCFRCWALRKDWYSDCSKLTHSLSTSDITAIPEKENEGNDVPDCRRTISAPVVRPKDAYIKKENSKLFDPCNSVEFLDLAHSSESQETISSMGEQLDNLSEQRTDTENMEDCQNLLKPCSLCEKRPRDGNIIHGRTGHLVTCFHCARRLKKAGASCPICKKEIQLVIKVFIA
Target sequence (Q00987 whole entry, looked up): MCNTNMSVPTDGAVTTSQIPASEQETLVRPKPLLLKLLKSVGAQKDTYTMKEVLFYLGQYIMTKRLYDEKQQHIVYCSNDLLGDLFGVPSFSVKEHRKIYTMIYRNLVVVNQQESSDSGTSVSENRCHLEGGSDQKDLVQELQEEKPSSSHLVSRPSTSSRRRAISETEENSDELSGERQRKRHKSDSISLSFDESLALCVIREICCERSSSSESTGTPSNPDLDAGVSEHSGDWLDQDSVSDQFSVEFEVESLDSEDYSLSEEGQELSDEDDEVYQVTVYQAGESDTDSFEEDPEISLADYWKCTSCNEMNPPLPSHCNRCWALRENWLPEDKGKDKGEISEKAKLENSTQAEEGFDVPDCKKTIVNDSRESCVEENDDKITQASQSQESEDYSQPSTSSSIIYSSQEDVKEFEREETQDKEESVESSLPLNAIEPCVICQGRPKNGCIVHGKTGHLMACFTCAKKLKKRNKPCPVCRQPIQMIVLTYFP
CSC inhib: blocks cancer stem cells; cancer stem cell-like cells viability, luminescence; AID 2717; 300,000 tested, 1.1% active; inhibition, % at 7.5 µM; in the data active = inhibition above about 75%; tested in HMLE shEcad cells
UPR CHOP act: activators of apoptotic arm of unfolded protein response (CHOP); CHO-CHOP luciferase reporter, UPR activation, luminescence; percent of tunicamycin response over DMSO baseline; activation, % at 10 µM; 330,000 tested, 0.34% active;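 active = at 10 µM dose, activation of 40% or more, normalized to positive control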;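 also: 100% = tunicamycin at 10 µg/mL and 0% = DMSO alone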
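Assay system: CHO cells with stable CHOP pathway luciferase reporter; Buffer or medium: F12 plus 10% serum; Times: 16-18 h cell attachment, then 6 h compound exposure, 37 °C; Signal: luciferase luminescence; Read-out basis: percent activation relative to tunicamycin control; Control set: tunicamycin high control, DMSO low control.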
Starred values were filed as active, the others as inactive; . = no result given; ! = not confirmed by another sample. This is a sample that favours compounds with a hit; in the whole collection about 4.8% have one here.

SMILES | UPR XBP1 act | SKKanGAS inh | Beta cell apopt | Mdm2-MdmX inh | CSC inhib | UPR CHOP act
CC(=O)Nc1ccc2nc(NC(=O)c3ccco3)sc2c1 | -3.7 | 5.2 | . | -43.4 | 5.3 | 3.1
CSc1nc2sc3c(c2c(=O)n1CC(C)C)CC(C)(C)OC3 | -4.3 | 2.6 | -1.3 | -4.8 | 75.2* | 0.4
CS(=O)(=O)c1nc(-c2ccccc2)cc(C(F)(F)F)n1 | -1.0 | -22.5 | 107.7* | -31.6 | 107.2* | -0.6
O/N=C/c1ccc2cccc(O)c2n1 | 1.6 | 12.1 | -3.5 | 11.2 | 5.0 | -0.2
COc1ccccc1N1CCN(Cc2nc(N)nc(Nc3ccc(C)c(Cl)c3)n2)CC1 | 4.4 | 76.2* | 1.2 | 44.4 | 13.4 | 1.9
Brc1ccc(-c2ccc(C3Nc4cccc5cccc(c45)N3)o2)cc1 | 37.1* | . | -8.6 | 44.5 | 17.0 | 6.0
COc1cc(C(=O)N/N=C/c2ccc(OC(=O)c3cccc(C)c3)cc2)ccc1O | 3.8 | 52.0* | -6.8 | 25.2 | -5.3 | 3.5
O=C(CSc1nc2sccc2c(=O)[nH]1)N1CCN(c2ccccc2)CC1 | -1.5 | 4.6 | -3.9 | -16.9 | -15.4 | 1.7
Cc1ccc(C[n+]2cccc(-c3ccccc3)c2)c(C)c1 | 0.1 | -9.0 | 97.3* | 4.4 | 21.9 | -2.5
CCOc1ccc(S(=O)(=O)NCc2ccc3c(c2)OCO3)cc1NC(C)=O | -3.1 | -5.0 | 0.7 | 8.5 | -7.0 | 0.6
COCCn1c(C)cc(/C=C2/SC(=O)N(CC(=O)N3CCCC3)C2=O)c1C | 3.0 | -5.1 | -6.4 | 3.4 | -7.4 | 1.3
Cc1ccc(-c2nnc(NC(=O)c3ccc([N+](=O)[O-])o3)o2)c(C)c1 | -1.4 | 69.5* | -3.8 | 25.3 | -1.3 | 0.2
CC1(C)S[C@@H]2[C@H](NC(=O)COc3ccccc3)C(=O)N2C1C(=O)OCC1CCCCC1 (stereo not given in full) | -2.5 | 64.0* | 0.8 | 19.7 | 18.0 | -0.6
CCOc1ccc(NC(=S)NNC(=S)Nc2cccc(C(F)(F)F)c2)cc1 | -2.4 | 51.3* | 23.6 | 5.9 | 33.6 | -1.4
O=C(c1ccc(-c2ccccc2Cl)s1)N1CCOCC1 | -0.9 | 13.1 | -2.1 | -64.3 | -17.6 | 1.7
COc1ccc(-c2coc3c(C)c4oc(=O)c(CCC(=O)O)c(C)c4cc23)cc1 | -5.2 | 53.2* | . | 11.2 | . | 1.0
Cc1ccc(C)c(NC(=O)c2nc(-c3ccccc3)n(-c3ccccc3)n2)c1 | -0.1 | 1.0 | 4.9 | 38.3 | -7.7 | 0.2
CCCCc1nc(N2CCN(C(=O)c3ccco3)CC2)c(C#N)c2c1CCCC2 | -4.5 | 97.1* | 17.8 | 37.4 | 118.7* | 1.3
Cc1ccc(NC(=O)c2ccc(=O)[nH]n2)cc1S(=O)(=O)Nc1ccc(SC(F)F)cc1 | -0.4 | . | 5.0 | 5.0 | 6.2 | 0.4
N/C(=N\OC(=O)c1cc(Cl)ccc1Cl)c1ccncc1 | 0.1 | 8.4 | -8.6 | -71.8 | . | 4.2
COc1cc(/C=C2\SC(=S)NC2=O)ccc1OS(=O)(=O)c1ccccc1 | -0.1 | 23.1 | 112.8* | -0.3 | 97.1* | -2.2
COC(=O)c1c(NC(=S)NNC(=O)c2ccc(Cl)s2)sc(C(=O)N(C)C)c1C | -4.0 | 0.8 | -4.0 | -2.0 | -9.8 | 0.4
O=C(NC(=S)Nc1ccccc1[N+](=O)[O-])c1ccccc1 | 5.0 | -0.3 | 6.9 | -27.5 | 5.1 | 1.9
N#Cc1c(NCCN)nc(-c2ccco2)c2c1CCCC2 | -0.9 | 7.9 | 16.4 | 27.0 | 7.2 | 0.2
COc1ccc2oc(C(=O)N(Cc3ccco3)Cc3cccs3)c(C)c2c1 | 5.1 | 16.8 | -7.3 | -2.0 | 6.0 | 3.7
Cc1nnc(SCC2=C(C(=O)O)N3C(=O)[C@@H](NC(=O)Cn4cnnn4)[C@H]3SC2)s1 | -4.6 | 104.7*! | . | 13.8 | -12.2 | -0.5
NC(=O)N/N=C/c1cn(-c2ccccc2)nc1-c1ccccc1 | 2.6 | 0.0 | 9.0 | -13.0 | 20.3 | 4.9
CN(C)c1ccc(O)c2c1CC1CC3C(N(C)C)C(=O)C(C(N)=O)=C(O)[C@@]3(O)C(=O)C1=C2O (stereo not given in full) | 0.0 | 109.6* | -10.7 | 8.3 | -0.8 | 14.1
CCc1ccc(/C=C2/SC(=S)N(CCCC(=O)Nc3ccccc3C(=O)O)C2=O)cc1 | -5.0 | 52.1* | -2.0 | 10.7 | 7.5 | -3.8
